The record followed here is ChEMBL document CHEMBL1165965, “Synthesis and structure-activity relationships of 1,2,3,4-tetrahydropyrido[2,3-b]pyrazines as potent and selective inhibitors of the anaplastic lymphoma kinase” (Bioorg Med Chem, 2010).

The target of assay [1] is T1, Serine/threonine-protein kinase 36 (Homo sapiens) (UniProt Q9NRP7).
T1 sequence (whole entry): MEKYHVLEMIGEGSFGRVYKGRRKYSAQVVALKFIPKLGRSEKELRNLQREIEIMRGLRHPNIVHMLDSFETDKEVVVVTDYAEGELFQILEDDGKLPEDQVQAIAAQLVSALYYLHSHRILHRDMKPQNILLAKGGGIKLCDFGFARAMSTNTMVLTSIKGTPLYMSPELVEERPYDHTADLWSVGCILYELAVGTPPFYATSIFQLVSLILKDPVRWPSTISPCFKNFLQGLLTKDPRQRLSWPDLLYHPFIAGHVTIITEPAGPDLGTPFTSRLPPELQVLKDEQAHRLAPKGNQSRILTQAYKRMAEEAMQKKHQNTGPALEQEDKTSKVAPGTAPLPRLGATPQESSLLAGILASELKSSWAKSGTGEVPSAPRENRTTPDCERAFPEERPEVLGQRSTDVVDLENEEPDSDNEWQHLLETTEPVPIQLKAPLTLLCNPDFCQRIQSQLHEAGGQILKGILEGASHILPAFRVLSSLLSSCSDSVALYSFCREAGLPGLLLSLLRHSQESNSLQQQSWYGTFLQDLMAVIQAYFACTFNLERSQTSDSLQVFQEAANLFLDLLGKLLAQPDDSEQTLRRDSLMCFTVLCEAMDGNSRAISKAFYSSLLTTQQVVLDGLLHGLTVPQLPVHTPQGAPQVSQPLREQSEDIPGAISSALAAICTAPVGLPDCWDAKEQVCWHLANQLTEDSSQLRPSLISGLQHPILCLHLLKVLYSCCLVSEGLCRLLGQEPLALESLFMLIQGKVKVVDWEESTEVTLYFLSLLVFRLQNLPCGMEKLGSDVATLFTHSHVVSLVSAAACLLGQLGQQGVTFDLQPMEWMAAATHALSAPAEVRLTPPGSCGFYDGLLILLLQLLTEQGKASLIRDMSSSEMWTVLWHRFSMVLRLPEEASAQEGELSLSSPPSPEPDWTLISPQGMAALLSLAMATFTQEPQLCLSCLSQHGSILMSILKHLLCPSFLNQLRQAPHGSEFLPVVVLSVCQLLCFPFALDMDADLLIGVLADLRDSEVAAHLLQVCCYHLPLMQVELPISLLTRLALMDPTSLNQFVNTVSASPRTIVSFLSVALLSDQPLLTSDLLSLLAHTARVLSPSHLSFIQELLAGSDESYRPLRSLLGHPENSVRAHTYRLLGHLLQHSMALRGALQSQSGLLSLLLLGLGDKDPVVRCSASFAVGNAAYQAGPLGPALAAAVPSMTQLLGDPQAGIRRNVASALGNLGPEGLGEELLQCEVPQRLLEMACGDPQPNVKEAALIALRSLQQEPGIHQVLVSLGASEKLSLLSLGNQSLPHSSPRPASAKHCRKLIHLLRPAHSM
The assay is described as follows: Inhibition of STK36 at 1 uM.

In assay [2] the target is T2, Serine/threonine-protein kinase TBK1 (Homo sapiens) (UniProt Q9UHD2).
T2 sequence (whole entry): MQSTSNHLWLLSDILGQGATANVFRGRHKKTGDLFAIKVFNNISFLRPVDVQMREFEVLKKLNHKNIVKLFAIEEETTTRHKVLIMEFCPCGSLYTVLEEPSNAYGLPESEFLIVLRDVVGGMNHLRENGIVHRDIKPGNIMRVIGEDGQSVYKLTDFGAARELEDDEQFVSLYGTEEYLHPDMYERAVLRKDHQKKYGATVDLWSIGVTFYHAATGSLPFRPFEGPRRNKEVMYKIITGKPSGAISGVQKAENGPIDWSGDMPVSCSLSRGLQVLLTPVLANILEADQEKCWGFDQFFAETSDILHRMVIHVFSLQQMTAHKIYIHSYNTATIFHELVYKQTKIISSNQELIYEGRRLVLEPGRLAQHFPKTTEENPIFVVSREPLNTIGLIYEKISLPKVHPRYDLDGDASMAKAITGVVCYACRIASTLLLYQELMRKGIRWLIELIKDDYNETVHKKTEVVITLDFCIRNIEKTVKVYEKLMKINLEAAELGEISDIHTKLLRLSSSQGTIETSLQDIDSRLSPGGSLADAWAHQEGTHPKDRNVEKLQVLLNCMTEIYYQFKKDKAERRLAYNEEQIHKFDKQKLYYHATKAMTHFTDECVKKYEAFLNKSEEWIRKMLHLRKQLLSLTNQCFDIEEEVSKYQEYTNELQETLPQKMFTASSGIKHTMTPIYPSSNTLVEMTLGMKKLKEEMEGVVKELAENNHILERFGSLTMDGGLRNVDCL
As to the kind of experiment: Inhibition of TBK1 at 1 uM.

For assay [3], the target named is Dual specificity testis-specific protein kinase 1 (Homo sapiens) (UniProt Q15569). The assay is described as follows: Inhibition of TESK1 at 1 uM.
Dual specificity testis-specific protein kinase 1 (Homo sapiens), sequence (Q15569 whole entry, looked up): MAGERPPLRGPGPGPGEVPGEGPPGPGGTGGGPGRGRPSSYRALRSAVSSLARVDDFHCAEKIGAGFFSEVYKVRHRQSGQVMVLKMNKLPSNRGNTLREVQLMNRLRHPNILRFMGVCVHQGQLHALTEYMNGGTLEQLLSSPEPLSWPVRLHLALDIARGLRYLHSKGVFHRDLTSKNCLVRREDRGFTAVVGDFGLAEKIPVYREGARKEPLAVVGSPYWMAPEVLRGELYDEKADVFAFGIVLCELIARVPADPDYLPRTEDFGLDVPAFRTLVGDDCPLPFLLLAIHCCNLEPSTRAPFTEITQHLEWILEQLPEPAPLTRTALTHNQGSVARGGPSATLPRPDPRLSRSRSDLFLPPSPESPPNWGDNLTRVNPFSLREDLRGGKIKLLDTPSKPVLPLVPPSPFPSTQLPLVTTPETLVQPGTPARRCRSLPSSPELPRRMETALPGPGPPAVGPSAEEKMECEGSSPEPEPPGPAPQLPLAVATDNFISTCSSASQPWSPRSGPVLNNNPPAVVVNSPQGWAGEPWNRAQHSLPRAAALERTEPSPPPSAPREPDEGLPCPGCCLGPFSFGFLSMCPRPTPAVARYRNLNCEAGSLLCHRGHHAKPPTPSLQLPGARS
Assay [4] has as its target RAC-alpha serine/threonine-protein kinase (Homo sapiens) (UniProt P31749). As to the kind of experiment: Inhibition of AKT1 at 1 uM. Put shortly:
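Ambit KINOMEscan screen at a single concentration across a 250–400 kinase panel, recorded as percent inhibition. Selectivity was expressed as S(90), the fraction of kinases inhibited >90%.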

Molecules are shown by their SMILES.

RAC-alpha serine/threonine-protein kinase (Homo sapiens), sequence (P31749 whole entry): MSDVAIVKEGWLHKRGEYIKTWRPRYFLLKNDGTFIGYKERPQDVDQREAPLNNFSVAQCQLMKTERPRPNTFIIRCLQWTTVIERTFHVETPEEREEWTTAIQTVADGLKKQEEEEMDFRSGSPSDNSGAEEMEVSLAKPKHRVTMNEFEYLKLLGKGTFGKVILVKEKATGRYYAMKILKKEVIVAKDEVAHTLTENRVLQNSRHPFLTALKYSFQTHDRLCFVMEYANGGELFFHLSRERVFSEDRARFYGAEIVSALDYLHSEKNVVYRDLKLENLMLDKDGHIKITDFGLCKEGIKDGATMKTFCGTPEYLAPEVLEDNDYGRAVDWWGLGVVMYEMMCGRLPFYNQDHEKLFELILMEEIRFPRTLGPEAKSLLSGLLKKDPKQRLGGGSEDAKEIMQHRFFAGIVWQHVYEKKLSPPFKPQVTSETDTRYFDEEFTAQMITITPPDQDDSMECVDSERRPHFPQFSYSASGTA

On to `FC(F)(F)c1ccc(Cl)cc1CN1CCNc2ncc(-c3ccnc(N4CCNCC4)c3)cc21`, for which the inhibition in assay [1], in assay [2], in assay [3] and in assay [4] was less than 50% each time.

In the case of `CN1CCN(c2ccc(-c3cnc4c(c3)N(Cc3cc(Cl)ccc3Cl)CCN4)cn2)CC1`, the inhibition in assay [1], in assay [2], in assay [3] and in assay [4] was less than 50% in each case.

Turning to `COC1CCN(C(=O)c2ccc(-c3cnc4c(c3)N(Cc3cc(Cl)ccc3C(F)(F)F)CCN4)cc2)CC1`, the inhibition in assay [3] and in assay [4] was less than 50% throughout.

On to `O=C(c1ccc(-c2cnc3c(c2)N(Cc2cc(Cl)ccc2C(F)(F)F)CCN3)cc1)N1CCCCC1`, for which the inhibition in assay [3] and in assay [4] was less than 50% throughout.

Regarding `O=C(O)c1ccc(-c2cnc3c(c2)N(Cc2cc(Cl)ccc2C(F)(F)F)CCN3)cc1`, the inhibition in assay [3] and in assay [4] was less than 50% throughout.

`CN1CCN(c2ccc(-c3cnc4c(c3)N(Cc3cc(F)ccc3F)CCN4)cn2)CC1`: the inhibition in assay [1], in assay [2], in assay [3] and in assay [4] was less than 50% throughout.

Regarding `O=C(c1ccc(-c2cnc3c(c2)N(Cc2cc(Cl)ccc2C(F)(F)F)CCN3)cc1)N1CCC(N2CCCC2)CC1`, the inhibition was 88.5% in assay [3] and less than 50% in assay [4].

As for `CN1CCN(c2ccc(-c3cnc4c(c3)N(Cc3c(F)ccc(F)c3Cl)CCN4)cn2)CC1`, the inhibition in assay [1], in assay [2], in assay [3] and in assay [4] was less than 50% in each case.

On to `CC(=O)N1CCN(c2cc(-c3cnc4c(c3)N(Cc3cc(Cl)ccc3C(F)(F)F)CCN4)ccn2)CC1`, for which the inhibition in assay [1], in assay [2], in assay [3] and in assay [4] was less than 50% throughout.

With `CN1CCN(c2ccc(-c3cnc4c(c3)N(Cc3cc(Cl)ccc3C(F)(F)F)CCN4)cn2)CC1`, the inhibition in assay [1], in assay [2], in assay [3] and in assay [4] was less than 50% in each case.

One may read the inhibition as the relative decrease from the control value, in per cent. A higher inhibition goes with a response far below the control.
